High-throughput results from PubChem BioAssay.
In the library only some 1.9% were active in any assay of this set; here they are far more common.
MT1-MMP act inh – blocks activation of human MT1-MMP. HT1080 RFP-PRO-GFP cells, GFP/RFP ratio fluorescence, overnight; percent of plate control window, DMSO zero. AID 651647. P50281. actives 0.061% (n = 360,000). GFP/RFP ratio change, % at 20 µM;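 active = GFP/RFP ratio change of at least 30% with cell ATP level not reduced by more than half and red fluorescence within 50% of control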
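Test system: HT1080 cells expressing an RFP-PRO-GFP fluorescent reporter construct / Compound dosing: single-point 20 µM compound, 1% DMSO / Schedule: cells overnight before dosing, compound overnight, 37 °C, 5% CO2 / Evaluation: GFP/RFP fluorescence ratio / Control set: DMSO and RFP-L50D-GFP cell wells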
SKN-1 block – blocks SKN-1 activity in C. elegans; actives 0.49% (n = 360,000); C. elegans VP596 Pgst-4::GFP/RFP ratio, acrylamide-induced, 24 h; AID 624304; inhibition, % at 21.8 µM;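 active = interference check ratio from 0.5 to 1.5 plus GFP to RFP signal ratio inhibition reaching or exceeding a fixed threshold, cut at about 30% in these data, passing the limit was not always enough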
NR2E3 ag-1 – human photoreceptor-specific nuclear receptor agonism. Q9Y5X4. inhibition of corepressor binding, % at 3.98 µM. actives 0.35% (n = 360,000). CHO-S Gal4-NCOR/VP16-NR2E3 two-hybrid, luciferase;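 active = inhibition above the mean of all tested compounds plus 3 SD, cut at about 70% in these data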;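 note: higher means lower luciferase signal from less NR2E3 corepressor binding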
Rev-erbA mod – Rev-erb alpha (human) modulation; P20393; Rev-erbα–FITC-DNA binding, fluorescence polarization, 90 min; activity, % at 10 µM; actives 0.79% (n = 370,000);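 active = activity above about 14%, limit read from the data; passing the limit was not always enough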
Target sequence (P20393 whole entry, looked up): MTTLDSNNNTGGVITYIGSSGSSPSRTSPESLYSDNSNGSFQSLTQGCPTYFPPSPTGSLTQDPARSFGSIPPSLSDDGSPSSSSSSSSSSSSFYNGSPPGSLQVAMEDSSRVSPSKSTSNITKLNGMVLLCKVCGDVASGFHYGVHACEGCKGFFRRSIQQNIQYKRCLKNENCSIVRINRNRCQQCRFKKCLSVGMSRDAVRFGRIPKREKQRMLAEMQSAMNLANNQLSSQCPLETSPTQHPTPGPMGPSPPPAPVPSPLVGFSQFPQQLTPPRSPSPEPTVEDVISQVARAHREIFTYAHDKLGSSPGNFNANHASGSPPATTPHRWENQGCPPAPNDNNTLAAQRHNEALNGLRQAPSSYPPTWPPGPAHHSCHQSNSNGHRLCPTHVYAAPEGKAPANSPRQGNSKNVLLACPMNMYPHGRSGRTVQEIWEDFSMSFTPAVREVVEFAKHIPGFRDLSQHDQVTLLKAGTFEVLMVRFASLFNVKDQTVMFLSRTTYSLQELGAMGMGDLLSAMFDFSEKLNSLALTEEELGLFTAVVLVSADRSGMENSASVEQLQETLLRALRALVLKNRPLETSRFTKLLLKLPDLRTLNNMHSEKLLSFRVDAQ
NR2E3 ag-2 – NR2E3 (human) agonism; actives 0.12% (n = 320,000); inhibition of corepressor binding, % at 4.78 µM; GST-NR2E3/biotin-RetCOR TR-FRET, 1536-well; Q9Y5X4;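 active = percent inhibition above the cutoff of mean plus 3 SD of all tested compounds, set per screening campaign, cut at about 20% in these data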
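Test system – NR2E3–RetCOR corepressor complex · Quantity – NR2E3 fusion 1.35 nM · Buffer or medium – Tris pH 7.5 · Incubation – Compound–protein incubation for 5 h at 4 °C · Technique – TR-FRET, Eu(K)-anti-GST donor, streptavidin-D2 acceptor, ex 340, em 617/671 nm · Evaluation – percent inhibition of 671/617 nm emission ratio versus biotin and DMSO controls · Plate – 1536-well format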
PG9 Ab binder – PG9 antibody binding by small molecule; TR-FRET gp120-PG9 antibody binding; inhibition, % at 6.7 µM; actives 0.43% (n = 360,000); in the data active = inhibition above about 8.5%
NR1D1 mod conf – Rev-erb alpha (human) modulation, hit confirmation; actives 61% (n = 3,000); shares compounds with Rev-erbA mod; AID 1259319; activation, % at 25 µM; Rev-erb alpha FITC-DNA binding, fluorescence polarization, 90 min;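 active = activation at or above a set limit, or at least 3 SD above the negative control mean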
RORg counter – affects RORgamma DNA binding in a Rev-erb alpha counter-screen; AID 1259320; shares compounds with Rev-erbA mod; purified RORgamma protein-FITC-DNA binding, fluorescence polarization; actives 8% (n = 910); IC50, µM;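 active = Compounds whose fitted half-maximal concentration for disrupting protein-DNA binding is below 10 micromolar; the record names Rev-erb in its text, so the target is in doubt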
Hits are given with their value; . = inactive; / = no result shown.

SMILES	MT1-MMP act inh	SKN-1 block	NR2E3 ag-1	Rev-erbA mod	NR2E3 ag-2	PG9 Ab binder	NR1D1 mod conf	others
CNC(=O)CSc1nc(-c2ccccc2)c(-c2ccccc2)o1	.	.	.	14	.	.	.
NS(=O)(=O)c1ccc2nc(NC(=O)c3ccc4ncsc4c3)sc2c1	.	.	.	/	.	/	/
CC/C=C\C/C=C\C/C=C\C/C=C\C/C=C\CCCC(=O)OCC	/	/	/	.	/	/	/
COc1nc(-c2ccccc2)ccc1-c1noc(-c2cccnc2)n1	.	.	.	34.5	.	.	.
COC(=O)C1=C(C)N(Cc2cccc(C(F)(F)F)c2)C(=NCc2ccc(OC)cc2)NC1c1cccc(C(F)(F)F)c1 (stereo unspecified)	/	/	/	.	/	.	/
COc1cc2oc3ccccc3c(=O)c2cc1OC	.	.	.	/	.	/	/
CCN1CCCCC(NC(=O)Cc2ccccc2)C1=O (stereo unspecified)	/	/	/	.	/	/	/
COCCN1C(=O)/C(=C/c2ccc(N3CCCC3)cc2C)SC1=S	.	.	.	25.4	.	.	39.1	RORg counter=.
Cc1ccccc1C(=O)NC1CCCCN(Cc2ccc(Cl)cc2)C1=O (stereo unspecified)	/	/	/	.	/	/	/
CC1=NN(c2ccccc2)C(=O)/C1=C\C=C1/N(C)c2ccccc2C1(C)C	.	47	.	79	.	.	87	RORg counter=8.6
Nn1c(SCC(=O)N2c3ccccc3Sc3ccc(Cl)cc32)nnc1-c1cc(-c2ccc(F)cc2)n[nH]1	/	/	/	.	/	/	/
Fc1ccccc1Oc1nc(-c2ccncc2)nc2ccccc12	.	.	.	32.8	.	.	.
Cc1ccc(-n2nnc(-c3nccs3)n2)cc1	.	.	.	.	.	.	/
CCCN1C=CC(=CC=C(C#N)C#N)C=C1	.	.	.	28	.	.	.
Cc1c(Cc2ccccc2)sc(/N=C/c2ccc3ccccc3c2)c1C(N)=O	.	.	.	/	.	/	/
CCN=C1NC(c2ccccc2)C(C(=O)OC)=C(C)N1Cc1ccc(C(F)(F)F)cc1 (stereo unspecified)	/	/	/	.	/	.	/
O=C(CSc1nnc(-c2cccnc2)n1-c1ccc(Cl)cc1)Nc1cccc2ccccc12	/	/	/	.	/	/	/
COc1cccc(C(=O)Nc2ccc(-c3nc4ccccc4o3)c(O)c2)c1	.	.	.	85	.	.	64	RORg counter=.
COc1ccccc1-n1cc(-c2ccc(Br)cc2)[nH]c1=S	.	.	.	.	.	.	/
CCNC(=O)c1cc2c(=O)n3cccc(C)c3nc2n(Cc2ccc(C)cc2)c1=N	.	.	.	.	.	.	/
CCCCCCNC(=O)C(C#N)c1nc2ccccc2nc1N1CCCC1 (stereo unspecified)	.	.	.	.	.	.	/
O=c1c2cnn(-c3ccccc3)c2nc(-c2cccs2)n1-c1ccc(Br)cc1	.	.	.	38	.	.	.
CCCNC(=O)c1cc(-c2ccccc2)c(N2CCCCC2)s1	.	.	.	93	.	.	27
O=c1[nH]nc(Cc2ccc(-c3ccccc3Cl)o2)c2ccccc12	.	.	.	34	.	.	17
CC(C)CCNC(=O)c1ccc(Cn2c(=S)[nH]c3ccccc3c2=O)cc1	.	.	.	28.9	.	.	26.0
SMILES	MT1-MMP act inh	SKN-1 block	NR2E3 ag-1	Rev-erbA mod	NR2E3 ag-2	PG9 Ab binder	NR1D1 mod conf	others
Cc1cc(C)nc(NC(=S)Nc2ccc(Br)cc2Cl)c1	.	.	.	.	.	.	/
O=c1[nH]c(SCCOc2cccc3ccccc23)nc2ccccc12	.	.	.	.	.	.	/
CCCCS(=O)(=O)N1CCCc2nc(-c3ccccc3)ccc21	/	/	/	.	/	.	/
COc1ccc(C(=O)N=C2SC3CS(=O)(=O)CC3N2c2ccc(N(C)C)cc2)cc1OC (stereo unspecified)	.	.	.	53	.	.	.
CCOC(=O)CN1C(=O)[C@]2(OCCC=C[C@H]2C)c2c(Br)cccc21	/	/	/	.	/	.	/
Cc1csc2c(=O)sc(NC(=O)c3ccc(F)cc3)nc12	.	.	.	.	.	.	/
C=CCCC1CN(Cc2ccc(OC)cc2)S(=O)(=O)c2c(Oc3ccc(C(C)C)cc3)cccc2O1 (stereo unspecified)	/	/	/	.	/	.	/
COc1ccc(CC(=O)Nc2ccc(-c3noc(-c4ccccc4OC)n3)cc2)cc1	.	.	.	36.3	.	.	55.1	RORg counter=.
O=C(CSc1nnc(-c2ccc(S(=O)(=O)N3CCOCC3)cc2)o1)c1ccccc1F	.	.	.	21	.	.	.
COc1ccc(-c2ccc(-c3noc(C)n3)c(OC)n2)cc1	.	.	.	26.5	.	.	.
CCN(CC)c1ccc(/C=c2\sc3nnc(-c4ccccc4Cl)n3c2=O)cc1	.	.	.	19	.	.	.
CCOc1cccc2sc(Nc3nc4ccc(NC(C)=O)cc4s3)nc12	.	.	.	48.9	.	.	.
Cc1ccc(/C=C/C(=O)N2CCc3ccccc32)o1	.	.	.	.	.	.	/
COc1cc2c3nnc(-c4ccccc4)c-3cn(Cc3ccc(F)cc3)c2cc1OC	.	.	.	23	.	.	.
Cc1ccc(-c2nnn3c2nc(NC(C)C)c2ccccc23)cc1	.	.	.	48.0	.	.	23.9
Cc1ccc(NC(=O)c2cc(C)n(-c3cccc(C)c3)c2C)cc1	.	.	.	.	.	.	/
COc1ccccc1C(=O)NNC(=O)c1cccc(Cl)c1	.	.	.	29	.	.	.
COc1cc(OC)c(NC(=O)C(Sc2nc(C)cc(C)c2C#N)c2ccccc2)cc1Cl (stereo unspecified)	/	/	/	.	/	.	/
N#CCCN(CCC#N)S(=O)(=O)c1ccc(C(=O)Nc2nc(-c3ccccc3)c(C(=O)c3ccccc3)s2)cc1	.	.	.	189.0	.	.	176.8	RORg counter=4.07
Cc1ccc(-c2noc(-c3cc4ccccc4oc3=O)n2)cc1	.	.	.	33	.	.	18
COc1ccc2oc(=O)c(C(=O)NCc3ccccc3)cc2c1	.	.	.	.	.	.	/
O=C(CSc1nnc(-c2ccco2)n1-c1ccc(Cl)cc1)Nc1cccc2ccccc12	/	/	/	.	/	/	/
CCOC(=O)/C(C#N)=C/C=C1\C=Cc2ccccc2N1CC	.	.	.	74	.	.	56	RORg counter=7.4
COc1ccc(NC(=O)c2sc3ncn(CC(=O)N4CCN(c5ccccn5)CC4)c(=O)c3c2C)c(OC)c1	.	.	.	48	.	.	.
